Screening data: PubChem, several laboratories
SENP6 block: SENP6 protease inhibitors, primary screen, biochemical, luminescence, uHTS; Sentrin-specific protease 6 (Homo sapiens), Q9GZR1; Recombinant SENP6 catalytic domain, aminoluciferin luminescence; inhibition, % at 10 µM; 1.8% of 330,000 active;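 active = inhibition above about 50% at the single tested dose, limit read from the data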;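 also: plate controls were DMSO wells with enzyme for no effect and DMSO wells lacking enzyme for full effect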
SENP8 block-1: SENP8 protease inhibitors, primary screen, biochemical, luminescence | purified SENP8, Z-RLRGG-aminoluciferin cleavage | inhibition, % at 10 µM | 1.2% of 330,000 active | AID 2540, 2010; in the data active = inhibition above about 50%
HSP90 refold inh: HSP90 inhibitors, primary screen, cell lysate, luminescence. Heat shock protein HSP 90 (rabbit reticulocyte lysate; luciferase refolding). Rabbit reticulocyte lysate, luciferase refolding luminescence, 3 h. inhibition, % at 5.6 µM. 0.91% of 290,000 active;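 active = inhibition above the screen-wide mean plus 3 SD, computed separately per campaign, cut at about 16% in these data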;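 also: 0% = DMSO wells and 100% = 60 µM geldanamycin wells; inhibitors lower the luminescence because luciferase stays unfolded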
SENP7 block: SENP7 protease inhibitors, primary screen, biochemical, luminescence, uHTS; 1.5% of 330,000 active; inhibition, % at 5 µM; recombinant SENP7, Z-RLRGG-aminoluciferin luminescence, 40 min; Sentrin-specific protease 7 (Homo sapiens), Q9BQF6;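 active = inhibition above about 50% at the single test dose, limit read from the data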;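 also: plate controls were DMSO with enzyme for no effect and no enzyme buffer wells for full effect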
Target sequence (Q9BQF6 706-1050 limits assumed): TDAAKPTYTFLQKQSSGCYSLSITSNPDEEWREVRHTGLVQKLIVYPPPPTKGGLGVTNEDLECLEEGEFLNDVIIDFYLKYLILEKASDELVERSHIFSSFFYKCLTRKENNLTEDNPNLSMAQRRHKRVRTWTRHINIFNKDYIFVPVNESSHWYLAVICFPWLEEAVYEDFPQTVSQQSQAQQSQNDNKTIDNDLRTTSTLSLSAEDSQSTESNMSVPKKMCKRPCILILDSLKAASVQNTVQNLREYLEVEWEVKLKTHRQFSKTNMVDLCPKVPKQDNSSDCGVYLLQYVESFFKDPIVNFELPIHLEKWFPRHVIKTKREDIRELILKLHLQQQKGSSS
SENP1 FRET inh: human SENP1 catalytic domain inhibitors, primary screen, biochemical, FRET, uHTS | recombinant SENP1 catalytic domain, CyPet-SUMO1-YPet FRET cleavage | inhibition, % at 10 µM | 0.21% of 360,000 active | AID 624204, 2012;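 active = inhibition at least 30% at 10 µM, raw YFP signal under a set limit, fluorescence ratio 0.5 to 1.5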;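 also: 0% = enzyme with DMSO and 100% = no enzyme wells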
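Test system: recombinant human SENP1 catalytic domain, His6-tagged / Medium: pH 8 Tris buffer with EDTA, NaCl, BME, BSA, NP40, catalase / Also added: SUMO1 FRET substrate flanked by Cypet and Ypet, 25 nM / Times: 50 min reaction at room temperature / Signal: FRET, CFP and YFP emission / Control set: no-enzyme low control and enzyme-plus-DMSO high control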
SENP8 block-2: human SENP8 protease inhibitors, primary screen, biochemical, fluorescence, Nedd8 protein substrate, uHTS | Sentrin-specific protease 8 (Homo sapiens), Q96LD8 | recombinant SENP8 | inhibition, % at 20 µM | 0.64% of 360,000 active | AID 602440, 2012; in the data active = inhibition mostly above about 40%, no sharp cut-off; inactive = mostly below about 27%
Numbers without * were called inactive; i = inactive; nt = no result shown. Only some compounds are listed: those with a hit (about 2.9% of all), similar ones and a draw of the others.

SMILES | SENP6 block | SENP8 block-1 | HSP90 refold inh | SENP7 block | SENP1 FRET inh | SENP8 block-2
Oc1ccc(/C=N/Nc2nccnc2Cl)c(O)c1 | 96* | 96* | 2 | 101* | -1 | -122
CNC(=O)/C(C#N)=c1\s/c(=C/C(=O)OC)c(=O)n1-c1ccccc1 | -12 | -2 | 0 | -12 | 1 | 8
CC1(C)Nc2ccc(O)cc2-c2c1ssc2=S | 39 | 11 | 10 | 20 | 2 | 67*
Cc1ccc(/C=C2\SC(=S)N(CCCC(=O)Nc3cccc(C(=O)O)c3)C2=O)cc1 | 91* | 87* | 2 | 61* | 3 | 34
CN(C)CCCN(C(=O)c1ccc(S(=O)(=O)N2CCc3ccccc32)cc1)c1nc2ccc(Cl)cc2s1 | -19 | -4 | 16* | -12 | 2 | 11
C/C(=N\N(C)C)C1=C(O)c2ccccc2C1=O | -6 | -6 | -4 | 1 | 2 | 18
COc1cc(S(=O)(=O)Nc2ccc(C)cc2)ccc1N=Cc1c(C)[nH]n(-c2ccccc2)c1=O | 4 | -7 | 3 | 6 | 7 | 46*
COc1ccccc1N=Nc1ccc(O)c2ncccc12 | 65* | 47 | 12 | 25 | 21 | 87*
CC(C)C(=O)NCCc1nc(-c2ccc(Cl)cc2)no1 | 1 | -8 | nt | -1 | -2 | 17
COc1ccc(N2C(=O)C(Cl)=C(N3CCN(Cc4ccccc4)CC3)C2=O)cc1 | nt | nt | -4 | nt | 2 | 17
CC/C(=N/N=C(/CC)c1ccc(O)cc1)c1ccc(O)cc1 | -10 | 0 | nt | -2 | 2 | 32
Nc1ccc2oc3ccccc3c2c1 | 11 | 1 | 16* | 2 | -20 | -132
Cc1ccc(C(NC(=O)C(C)C)c2cc([N+](=O)[O-])c3cccnc3c2O)cc1 (centres undefined) | 2 | 1 | 5 | -5 | -4 | 55*
O=S(=O)(Nc1ccc(-c2nc3cccnc3s2)cc1)c1ccccc1F | 83* | 66* | 3 | 38 | -54 | -468
Nc1[nH]n2c(=O)cc(-c3ccccc3)nc2c1N=Nc1ccc(S(N)(=O)=O)cc1 | 17 | 5 | 0 | 8 | 6 | 60*
Cc1ccc(OCc2ccc(C(=O)N3CCCC3)o2)cc1C | -8 | -12 | -3 | -5 | 1 | 9
CC(=O)Oc1ccc(Cl)cc1CN(C(C)=O)C1CCCCC1 | nt | nt | nt | nt | 0 | -3
CO/N=C/C(=N\Nc1ccc(OC)cc1)C(=O)c1ccc(OC)cc1 | 0 | -1 | 1 | 1 | 6 | 51*
Cc1ccc(S(=O)(=O)n2c(N)nc3cc(C)c(C)cc32)cc1 | nt | nt | nt | nt | -1 | 6
Cc1cccnc1Nc1nc(-c2ccccn2)cs1 | 81* | 75* | 10 | 77* | 2 | -9
Cc1cccc(CSc2ccc(-c3ccco3)nn2)c1 | 52* | 11 | -2 | -4 | 0 | 3
COc1c2c(c(OC)c3ccccc13)[C@@]1(OC2)O[C@H](CCO)C[C@H](O)[C@H]1O | nt | nt | nt | nt | 1 | -5
Cc1ccc2nc(NC(=O)Cc3cccs3)sc2c1 | 63* | 36 | 7 | 54* | 0 | -1
COCCNC(=O)C1(C)CCCN(Cc2csc3ccccc23)C1 (centres undefined) | nt | nt | nt | nt | 1 | 5
CC(/C=C1\SC(=S)N(NC(=O)c2ccc(C)cc2)C1=O)=C\c1ccccc1 | -4 | -2 | 3 | -1 | -4 | 40*
NC(=S)N=Nc1c(O)n(CCCl)c2ccc(Br)cc12 | -26 | -5 | 2 | -4 | 4 | 50*
O=C(O)CCSc1nnc(-c2ccc3c(c2)OCO3)o1 | 2 | 2 | 16* | -9 | 2 | -1
